ChEMBL document CHEMBL1147862, “Studies on synthesis and pharmacological activities of 3,6-disubstituted-1,2,4-triazolo[3,4-b]-1,3,4-thiadiazoles and their dihydro analogues” (2007)

Tests used:
Assay type in all cases: functional
Rattus norvegicus [1] = assay: Antiinflammatory activity in Wistar Albino rat assessed as inhibition of carrageenan-induced paw oedema at 20 mg/kg after 2 hrs relative to control
Summary of the method: (§1)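 Wistar albino rats, 150–200 g, six per group, dosed orally with a 20 mg/kg suspension; control gets 0.1 ml 1% gum acacia. After 30 min, 0.1 ml 1% carrageenan in saline is injected subplantar into the right hind paw. Paw volume is read by plethysmograph at 0–4 h. Inhibition = 100(1 − Vtest/Vcontrol) on mean volume increase.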

Escherichia coli [2] = assay: Antibacterial activity against Escherichia coli at 20 ug/ml by agar plate diffusion technique; conditions: read-out: IZ
Aspergillus niger [3] = assay: Antifungal activity against Aspergillus niger at 10 ug/ml by paper disc method; conditions: read-out: IZ
Candida albicans [4] = assay: Antifungal activity against Candida albicans at 20 ug/ml by paper disc method; conditions: read-out: IZ
Staphylococcus aureus [5] = assay: Antibacterial activity against Staphylococcus aureus at 10 ug/ml by agar plate diffusion technique; conditions: read-out: IZ
Staphylococcus aureus [6] = assay: Antibacterial activity against Staphylococcus aureus at 30 ug/ml by agar plate diffusion technique; conditions: read-out: IZ
Bacillus subtilis [7] = assay: Antibacterial activity against Bacillus subtilis at 10 ug/ml by agar plate diffusion technique; conditions: read-out: IZ
Rattus norvegicus [8] = assay: Antiinflammatory activity in Wistar Albino rat assessed as inhibition of carrageenan-induced paw oedema at 20 mg/kg after 3 hrs relative to control; summary of the method: as §1
Escherichia coli [9] = assay: Antibacterial activity against Escherichia coli at 10 ug/ml by agar plate diffusion technique; conditions: read-out: IZ
Rattus norvegicus [10] = assay: Antiinflammatory activity in Wistar Albino rat assessed as inhibition of carrageenan-induced paw oedema at 20 mg/kg after 1 hr relative to control; summary of the method: as §1
Aspergillus niger [11] = assay: Antifungal activity against Aspergillus niger at 20 ug/ml by paper disc method; conditions: read-out: IZ
Candida albicans [12] = assay: Antifungal activity against Candida albicans at 30 ug/ml by paper disc method; conditions: read-out: IZ
Aspergillus niger [13] = assay: Antifungal activity against Aspergillus niger at 30 ug/ml by paper disc method; conditions: read-out: IZ
Escherichia coli [14] = assay: Antibacterial activity against Escherichia coli at 30 ug/ml by agar plate diffusion technique; conditions: read-out: IZ
Staphylococcus aureus [15] = assay: Antibacterial activity against Staphylococcus aureus at 20 ug/ml by agar plate diffusion technique; conditions: read-out: IZ
Mus musculus [16] = assay: Analgesic activity in Swiss mouse assessed as increase in reaction time at 20 mg/kg, po after 90 mins by Eddy's hot plate technique
Summary of the method: (§2)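 Swiss mice of either sex, 25–35 g, placed one at a time on a hot plate held at 55 °C. End point is paw licking or jumping, whichever comes first, with a 15 s cut-off to avoid paw injury. Reaction time is recorded and reported as percent increase in reaction time.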

Candida albicans [17] = assay: Antifungal activity against Candida albicans at 10 ug/ml by paper disc method; conditions: read-out: IZ
Pseudomonas aeruginosa [18] = assay: Antibacterial activity against Pseudomonas aeruginosa at 20 ug/ml by agar plate diffusion technique; conditions: read-out: IZ
Bacillus subtilis [19] = assay: Antibacterial activity against Bacillus subtilis at 30 ug/ml by agar plate diffusion technique; conditions: read-out: IZ
Pseudomonas aeruginosa [20] = assay: Antibacterial activity against Pseudomonas aeruginosa at 10 ug/ml by agar plate diffusion technique; conditions: read-out: IZ
Bacillus subtilis [21] = assay: Antibacterial activity against Bacillus subtilis at 20 ug/ml by agar plate diffusion technique; conditions: read-out: IZ
Mus musculus [22] = assay: Analgesic activity in Swiss mouse assessed as increase in reaction time at 20 mg/kg, po after 30 mins by Eddy's hot plate technique; summary of the method: as §2
Mus musculus [23] = assay: Analgesic activity in Swiss mouse assessed as increase in reaction time at 20 mg/kg, po after 60 mins by Eddy's hot plate technique; summary of the method: as §2
Pseudomonas aeruginosa [24] = assay: Antibacterial activity against Pseudomonas aeruginosa at 30 ug/ml by agar plate diffusion technique; conditions: read-out: IZ
Rattus norvegicus [25] = assay: Antiinflammatory activity in Wistar Albino rat assessed as inhibition of carrageenan-induced paw oedema at 20 mg/kg after 4 hrs relative to control; summary of the method: as §1

Cc1occc1-c1nnc2sc(-c3ccnc(Cl)c3)nn12
inhibition in vivo at 20 mg/kg (Rattus norvegicus [1]): 15.3%
zone of inhibition at 20 µg/mL (Escherichia coli [2]): 14.8 mm
zone of inhibition at 10 µg/mL (Aspergillus niger [3]): 7.38 mm
zone of inhibition at 20 µg/mL (Candida albicans [4]): 14 mm
zone of inhibition at 10 µg/mL (Staphylococcus aureus [5]): 7.82 mm
zone of inhibition at 30 µg/mL (Staphylococcus aureus [6]): 19.2 mm
zone of inhibition at 10 µg/mL (Bacillus subtilis [7]): 7.82 mm
inhibition in vivo at 20 mg/kg (Rattus norvegicus [8]): 24.1%
zone of inhibition at 10 µg/mL (Escherichia coli [9]): 7.48 mm
inhibition in vivo at 20 mg/kg (Rattus norvegicus [10]): 10.1%
zone of inhibition at 20 µg/mL (Aspergillus niger [11]): 14.3 mm
zone of inhibition at 30 µg/mL (Candida albicans [12]): 21.9 mm
zone of inhibition at 30 µg/mL (Aspergillus niger [13]): 20.7 mm
zone of inhibition at 30 µg/mL (Escherichia coli [14]): 20.2 mm
zone of inhibition at 20 µg/mL (Staphylococcus aureus [15]): 14.7 mm
Activity (Mus musculus [16]): 20.34%
zone of inhibition at 10 µg/mL (Candida albicans [17]): 7.26 mm
zone of inhibition at 20 µg/mL (Pseudomonas aeruginosa [18]): 13.8 mm
zone of inhibition at 30 µg/mL (Bacillus subtilis [19]): 20.4 mm
zone of inhibition at 10 µg/mL (Pseudomonas aeruginosa [20]): 7.79 mm
zone of inhibition at 20 µg/mL (Bacillus subtilis [21]): 14.6 mm
Activity (Mus musculus [22]): 6.04%
Activity (Mus musculus [23]): 11.35%
zone of inhibition at 30 µg/mL (Pseudomonas aeruginosa [24]): 20.6 mm
inhibition in vivo at 20 mg/kg (Rattus norvegicus [25]): 27.1%

Cc1cc(-c2nn3c(-c4ccoc4C)nnc3s2)c2ccccc2n1
inhibition in vivo at 20 mg/kg (Rattus norvegicus [1]): 13.4%
zone of inhibition at 20 µg/mL (Escherichia coli [2]): 10.5 mm
zone of inhibition at 10 µg/mL (Aspergillus niger [3]): 6 mm
zone of inhibition at 20 µg/mL (Candida albicans [4]): 12.6 mm
zone of inhibition at 10 µg/mL (Staphylococcus aureus [5]): 7.1 mm
zone of inhibition at 30 µg/mL (Staphylococcus aureus [6]): 17.9 mm
zone of inhibition at 10 µg/mL (Bacillus subtilis [7]): 7.38 mm
inhibition in vivo at 20 mg/kg (Rattus norvegicus [8]): 18.6%
zone of inhibition at 10 µg/mL (Escherichia coli [9]): 6.28 mm
inhibition in vivo at 20 mg/kg (Rattus norvegicus [10]): 7.23%
zone of inhibition at 20 µg/mL (Aspergillus niger [11]): 13.5 mm
zone of inhibition at 30 µg/mL (Candida albicans [12]): 19 mm
zone of inhibition at 30 µg/mL (Aspergillus niger [13]): 17.4 mm
zone of inhibition at 30 µg/mL (Escherichia coli [14]): 17 mm
zone of inhibition at 20 µg/mL (Staphylococcus aureus [15]): 13.7 mm
Activity (Mus musculus [16]): 20.34%
zone of inhibition at 10 µg/mL (Candida albicans [17]): 5.84 mm
zone of inhibition at 20 µg/mL (Pseudomonas aeruginosa [18]): 11.8 mm
zone of inhibition at 30 µg/mL (Bacillus subtilis [19]): 17.1 mm
zone of inhibition at 10 µg/mL (Pseudomonas aeruginosa [20]): 6 mm
zone of inhibition at 20 µg/mL (Bacillus subtilis [21]): 12.5 mm
Activity (Mus musculus [22]): 6.04%
Activity (Mus musculus [23]): 11.35%
zone of inhibition at 30 µg/mL (Pseudomonas aeruginosa [24]): 16.8 mm
inhibition in vivo at 20 mg/kg (Rattus norvegicus [25]): 26.3%
